From ChEMBL document CHEMBL5260840 (J Med Chem, 2019)

How the values were obtained:
[1] = target: T1, von Hippel-Lindau disease tumor suppressor/Bromodomain-containing protein 9 (Homo sapiens) (UniProt Q9H8M2+P40337); experiment: PROTAC activity at VHL/BRD9 in human HeLa cells assessed as remaining BRD9 protein level at 1 uM incubated for 16 hrs by Western blot analysis relative to control; assay type: cell-based
Outline: (§1)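 HeLa cells treated with compound for the stated time before harvest; BRD9, BRD7 and β-actin detected by Western blot with β-actin loading control; band intensities quantified.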

[2] = target: T2, von Hippel-Lindau disease tumor suppressor/Bromodomain-containing protein 7 (Homo sapiens) (UniProt Q9NPI1+P40337); experiment: PROTAC activity at VHL/BRD7 in human HeLa cells assessed as remaining BRD7 protein level at 1 uM incubated for 4 hrs by Western blot analysis relative to control; assay type: cell-based
T2 sequence (P40337 whole entry, looked up): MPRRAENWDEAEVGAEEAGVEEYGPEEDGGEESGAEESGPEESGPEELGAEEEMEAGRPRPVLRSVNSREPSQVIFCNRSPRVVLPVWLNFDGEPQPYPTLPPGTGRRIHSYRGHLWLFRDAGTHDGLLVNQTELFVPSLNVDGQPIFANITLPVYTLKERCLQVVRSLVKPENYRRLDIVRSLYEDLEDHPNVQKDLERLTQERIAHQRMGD
T2 sequence (Q9NPI1 whole entry, looked up): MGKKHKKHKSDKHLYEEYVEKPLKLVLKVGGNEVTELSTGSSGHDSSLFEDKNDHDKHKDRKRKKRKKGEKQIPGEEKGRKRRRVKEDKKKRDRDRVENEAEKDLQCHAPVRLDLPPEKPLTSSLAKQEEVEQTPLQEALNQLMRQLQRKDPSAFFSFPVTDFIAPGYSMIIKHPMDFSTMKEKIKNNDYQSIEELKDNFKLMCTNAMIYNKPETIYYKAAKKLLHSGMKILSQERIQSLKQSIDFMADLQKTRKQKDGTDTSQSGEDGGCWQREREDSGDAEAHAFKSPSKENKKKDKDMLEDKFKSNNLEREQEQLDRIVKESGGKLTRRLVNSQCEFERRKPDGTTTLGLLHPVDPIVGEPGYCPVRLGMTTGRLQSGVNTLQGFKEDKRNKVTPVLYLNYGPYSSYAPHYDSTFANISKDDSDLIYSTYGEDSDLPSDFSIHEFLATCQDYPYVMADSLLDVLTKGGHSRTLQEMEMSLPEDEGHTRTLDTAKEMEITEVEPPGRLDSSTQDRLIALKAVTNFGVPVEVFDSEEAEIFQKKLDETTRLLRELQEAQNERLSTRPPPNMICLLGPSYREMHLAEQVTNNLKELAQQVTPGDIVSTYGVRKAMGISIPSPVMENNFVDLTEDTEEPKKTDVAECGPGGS

[3] = target: T2, von Hippel-Lindau disease tumor suppressor/Bromodomain-containing protein 7 (Homo sapiens); experiment: PROTAC activity at VHL/BRD7 in human HeLa cells assessed as remaining BRD7 protein level at 1 uM incubated for 16 hrs by Western blot analysis relative to control; assay type: cell-based
A204 = experiment: Antiproliferative activity against human A204 cells assessed as inhibition of cell growth incubated for 7 days by CellTiterGlo assay; assay type: functional, cell-based; settings: A204, 168 h
EOL1 = experiment: Antiproliferative activity against human EOL1 cells assessed as inhibition of cell growth incubated for 7 days by CellTiterGlo assay; assay type: functional, cell-based; settings: EOL1, 168 h
[4] = target: T3, Protein cereblon/Bromodomain-containing protein 9 (Homo sapiens) (UniProt Q9H8M2+Q96SW2); experiment: PROTAC activity at CRBN/BRD9 in human HeLa cells assessed as remaining BRD9 protein level at 1 uM incubated for 4 hrs by Western blot analysis relative to control; assay type: cell-based
T3 sequence (Q96SW2 whole entry, looked up): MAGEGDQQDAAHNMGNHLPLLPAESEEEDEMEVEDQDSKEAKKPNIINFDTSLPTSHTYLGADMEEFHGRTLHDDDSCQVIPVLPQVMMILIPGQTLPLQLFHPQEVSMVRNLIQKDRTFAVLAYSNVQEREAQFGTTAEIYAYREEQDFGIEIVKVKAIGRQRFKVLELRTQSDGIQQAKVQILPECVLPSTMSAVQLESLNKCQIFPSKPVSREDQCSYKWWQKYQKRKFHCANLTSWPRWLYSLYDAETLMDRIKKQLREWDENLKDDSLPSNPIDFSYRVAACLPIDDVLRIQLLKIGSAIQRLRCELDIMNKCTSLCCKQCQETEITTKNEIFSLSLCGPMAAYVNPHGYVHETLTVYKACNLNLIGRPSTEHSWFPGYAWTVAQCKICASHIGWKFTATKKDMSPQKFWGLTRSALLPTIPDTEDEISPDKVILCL
T3 sequence (Q9H8M2 whole entry, looked up): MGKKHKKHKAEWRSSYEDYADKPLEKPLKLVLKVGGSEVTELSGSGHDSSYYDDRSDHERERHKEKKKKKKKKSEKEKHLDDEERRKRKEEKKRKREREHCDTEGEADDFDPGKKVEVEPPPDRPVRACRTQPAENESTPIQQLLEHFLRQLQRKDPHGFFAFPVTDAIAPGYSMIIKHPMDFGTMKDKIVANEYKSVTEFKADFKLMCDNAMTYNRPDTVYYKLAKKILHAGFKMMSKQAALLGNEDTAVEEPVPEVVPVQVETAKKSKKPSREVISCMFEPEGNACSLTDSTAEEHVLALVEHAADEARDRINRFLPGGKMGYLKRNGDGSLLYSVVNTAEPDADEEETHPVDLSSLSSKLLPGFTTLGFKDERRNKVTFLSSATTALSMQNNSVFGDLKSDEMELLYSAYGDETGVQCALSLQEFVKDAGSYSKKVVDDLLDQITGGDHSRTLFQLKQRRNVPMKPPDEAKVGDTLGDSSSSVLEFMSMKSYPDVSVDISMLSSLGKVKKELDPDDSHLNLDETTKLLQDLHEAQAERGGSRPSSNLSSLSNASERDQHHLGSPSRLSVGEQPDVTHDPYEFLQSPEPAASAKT
Outline: (§2)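 Cells given 1 µM compound before harvest: HeLa 4 h, RI-1 2 h and 8 h. BRD9, BRD7 and β-actin detected by Western blot; band intensities quantified.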

[5] = target: T3, Protein cereblon/Bromodomain-containing protein 9 (Homo sapiens); experiment: PROTAC activity at CRBN/BRD9 in human HeLa cells assessed as remaining BRD9 protein level at 1 uM incubated for 16 hrs by Western blot analysis relative to control; assay type: cell-based
Outline: (§3)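 HeLa cells given 1 µM compound for 16 h before harvest. BRD9, BRD7 and β-actin detected by Western blot; band intensities quantified.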

[6] = target: T4, Protein cereblon/Bromodomain-containing protein 7 (Homo sapiens) (UniProt Q9NPI1+Q96SW2); experiment: PROTAC activity at CRBN/BRD7 in human HeLa cells assessed as remaining BRD7 protein level at 1 uM incubated for 4 hrs by Western blot analysis relative to control; assay type: cell-based; outline: as §2
T4 sequence (Q96SW2 whole entry, looked up): as the sequence (Q96SW2 whole entry, looked up) above
T4 sequence (Q9NPI1 whole entry, looked up): as the sequence (Q9NPI1 whole entry, looked up) above

[7] = target: T4, Protein cereblon/Bromodomain-containing protein 7 (Homo sapiens); experiment: PROTAC activity at CRBN/BRD7 in human HeLa cells assessed as remaining BRD7 protein level at 1 uM incubated for 16 hrs by Western blot analysis relative to control; assay type: cell-based; outline: as §3
[8] = target: T5, DDB1- and CUL4-associated factor 15/Bromodomain-containing protein 9 (Homo sapiens) (UniProt Q9H8M2+Q66K64); experiment: PROTAC activity at DCAF15/BRD9 in human HeLa cells assessed as remaining BRD9 protein level at 1 uM incubated for 4 hrs by Western blot analysis relative to control; assay type: cell-based
T5 sequence (Q66K64 whole entry, looked up): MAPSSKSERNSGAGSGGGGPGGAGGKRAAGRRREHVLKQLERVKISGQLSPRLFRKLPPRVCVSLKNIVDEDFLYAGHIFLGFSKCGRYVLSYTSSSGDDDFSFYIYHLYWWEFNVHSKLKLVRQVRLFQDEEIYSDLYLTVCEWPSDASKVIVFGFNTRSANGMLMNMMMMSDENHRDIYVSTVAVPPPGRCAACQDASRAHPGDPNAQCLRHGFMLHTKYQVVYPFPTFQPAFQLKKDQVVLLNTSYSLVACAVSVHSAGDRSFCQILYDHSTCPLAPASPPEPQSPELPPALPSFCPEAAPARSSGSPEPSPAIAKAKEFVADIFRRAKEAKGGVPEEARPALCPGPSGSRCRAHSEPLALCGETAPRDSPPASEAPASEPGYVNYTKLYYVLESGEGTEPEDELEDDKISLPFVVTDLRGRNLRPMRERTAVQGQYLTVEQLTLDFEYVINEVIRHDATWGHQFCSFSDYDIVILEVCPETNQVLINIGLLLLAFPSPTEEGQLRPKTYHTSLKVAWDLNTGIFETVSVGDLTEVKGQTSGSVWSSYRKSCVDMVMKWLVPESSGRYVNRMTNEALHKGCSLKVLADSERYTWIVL
T5 sequence (Q9H8M2 whole entry, looked up): as the sequence (Q9H8M2 whole entry, looked up) above

[9] = target: T5, DDB1- and CUL4-associated factor 15/Bromodomain-containing protein 9 (Homo sapiens); experiment: PROTAC activity at DCAF15/BRD9 in human HeLa cells assessed as remaining BRD9 protein level at 1 uM incubated for 16 hrs by Western blot analysis relative to control; assay type: cell-based
[10] = target: T6, DDB1- and CUL4-associated factor 15/Bromodomain-containing protein 7 (Homo sapiens) (UniProt Q9NPI1+Q66K64); experiment: PROTAC activity at DCAF15/BRD7 in human HeLa cells assessed as remaining BRD7 protein level at 1 uM incubated for 4 hrs by Western blot analysis relative to control; assay type: cell-based
T6 sequence (Q66K64 whole entry, looked up): as the sequence (Q66K64 whole entry, looked up) above
T6 sequence (Q9NPI1 whole entry, looked up): as the sequence (Q9NPI1 whole entry, looked up) above

[11] = target: T6, DDB1- and CUL4-associated factor 15/Bromodomain-containing protein 7 (Homo sapiens); experiment: PROTAC activity at DCAF15/BRD7 in human HeLa cells assessed as remaining BRD7 protein level at 1 uM incubated for 16 hrs by Western blot analysis relative to control; assay type: cell-based
[12] = target: T2, von Hippel-Lindau disease tumor suppressor/Bromodomain-containing protein 7 (Homo sapiens); experiment: PROTAC activity at VHL/BRD7 in human HeLa cells assessed as protein degradation at 1 uM incubated for 4 hrs by Western blot analysis relative to control; assay type: cell-based
[13] = target: T1, von Hippel-Lindau disease tumor suppressor/Bromodomain-containing protein 9 (Homo sapiens); experiment: PROTAC activity at VHL/BRD9 in human HeLa cells assessed as protein degradation at 1 uM incubated for 4 hrs by Western blot analysis relative to control; assay type: cell-based; outline: as §1
[14] = target: T2, von Hippel-Lindau disease tumor suppressor/Bromodomain-containing protein 7 (Homo sapiens); experiment: PROTAC activity at VHL/BRD7 in human HeLa cells assessed as protein degradation at 1 uM incubated for 16 hrs by Western blot analysis relative to control; assay type: cell-based
[15] = target: T1, von Hippel-Lindau disease tumor suppressor/Bromodomain-containing protein 9 (Homo sapiens); experiment: PROTAC activity at VHL/BRD9 in human HeLa cells assessed as protein degradation at 1 uM incubated for 16 hrs by Western blot analysis relative to control; assay type: cell-based; outline: as §1
[16] = target: T1, von Hippel-Lindau disease tumor suppressor/Bromodomain-containing protein 9 (Homo sapiens); experiment: PROTAC activity at VHL/BRD9 in human Ri-1 cells assessed as remaining BRD9 protein level at 1 uM incubated for 2 hrs by Western blot analysis relative to control; assay type: cell-based
Outline: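 Ri-1 cells exposed to compound for the stated time before harvest; BRD9, BRD7 and β-actin measured by Western blot, band intensities quantified and set against DMSO-treated control.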

[17] = target: T2, von Hippel-Lindau disease tumor suppressor/Bromodomain-containing protein 7 (Homo sapiens); experiment: PROTAC activity at VHL/BRD7 in human Ri-1 cells assessed as remaining BRD7 protein level at 1 uM incubated for 2 hrs by Western blot analysis relative to control; assay type: cell-based

T1 sequence (P40337 whole entry, looked up): as the sequence (P40337 whole entry, looked up) above
T1 sequence (Q9H8M2 whole entry, looked up): as the sequence (Q9H8M2 whole entry, looked up) above

Structure (SMILES) | Activity [1] [%] | Activity [2] [%] | Activity [3] [%] | also measured
COc1cc(-c2cn(C)c(=O)c3cnccc23)cc(OC)c1CN1CCN(CCOCCOCCOCCOCCOc2cc(-c3scnc3C)ccc2CNC(=O)[C@@H]2C[C@@H](O)CN2C(=O)[C@@H](NC(C)=O)C(C)(C)C)CC1 | 114 | 109 | 98 | 
COc1cccc2c1C(=O)c1c(O)c3c(c(O)c1C2=O)C[C@@](O)(C(=O)CO)C[C@@H]3O[C@H]1C[C@H](N)[C@H](O)[C@H](C)O1 [DOXORUBICIN] |  |  |  | IC50 (A204): 6.48 nM; IC50 (EOL1): 1.27 nM
COc1cc(-c2cn(C)c(=O)c3cnccc23)cc(OC)c1CN1CCN(C(=O)COCCOCCOCN[C@H](C(=O)N2C[C@H](O)C[C@H]2C(=O)NCc2ccc(-c3scnc3C)cc2)C(C)(C)C)CC1 | 73 |  | 113 | 
COc1cc(-c2cn(C)c(=O)c3cnccc23)cc(OC)c1CN1CCN(CCOCCOCCOc2cc(-c3scnc3C)ccc2CNC(=O)[C@@H]2C[C@@H](O)CN2C(=O)[C@@H](NC(C)=O)C(C)(C)C)CC1 | 156 | 95 | 107 | 
COc1cc(-c2cn(C)c(=O)c3cnccc23)cc(OC)c1CN1CCN(CCOCCOCCOCC(=O)N[C@H](C(=O)N2C[C@H](O)C[C@H]2C(=O)NCc2ccc(-c3scnc3C)cc2)C(C)(C)C)CC1 | 95 | 107 | 106 | 
COc1cc(-c2cn(C)c(=O)c3cnccc23)c(OC)cc1CN(C)C |  |  |  | IC50 (A204): 3550 nM; IC50 (EOL1): 339 nM
COc1cc(-c2cn(C)c(=O)c3cnccc23)cc(OC)c1CN1CCN(CCOCCOCCOCCOCC(=O)NCCNc2cccc3c2C(=O)N(C2CCC(=O)NC2=O)C3=O)CC1 (centres undefined) |  |  |  | Activity [4]: 19%; Activity [5]: 11%; Activity [6]: 106%; Activity [7]: 94%
COc1cc(-c2cn(C)c(=O)c3cnccc23)cc(OC)c1CN1CCN(CCOCCOCC(=O)NCc2ccc(S(=O)(=O)Nc3cccc4c(Cl)c[nH]c34)cc2)CC1 |  |  |  | Activity [8]: 125%; Activity [9]: 81%; Activity [10]: 101%; Activity [11]: 86%
COc1cc(-c2cn(C)c(=O)c3cnccc23)cc(OC)c1CN1CCN(CCOCCOCCOCCOCCOCC(=O)N[C@H](C(=O)N2C[C@H](O)C[C@H]2C(=O)NCc2ccc(-c3scnc3C)cc2)C(C)(C)C)CC1 | 112 | 104 | 54 | 
COc1cc(-c2cn(C)c(=O)c3cnccc23)cc(OC)c1CN1CCN(CCOCCOCCOCCOCCOc2cc(-c3scnc3C)ccc2CNC(=O)[C@@H]2C[C@@H](O)CN2C(=O)[C@@H](NC(=O)C2(C#N)CC2)C(C)(C)C)CC1 | 98 | 89 | 124 | 
COc1cc(-c2cn(C)c(=O)c3cnccc23)cc(OC)c1CN1CCN(CCOCCOCCOCCOCC(=O)N[C@H](C(=O)N2C[C@H](O)C[C@H]2C(=O)NCc2ccc(-c3scnc3C)cc2)C(C)(C)C)CC1 | 78 | 81 | 73 | Activity [12]: 20%; Activity [13]: 20%; Activity [14]: 30%; Activity [15]: 30%
COc1cc(-c2cn(C)c(=O)c3cnccc23)cc(OC)c1CN(C)C |  | 90 |  | IC50 (A204): 372 nM; IC50 (EOL1): 89.3 nM
COc1cc(-c2cn(C)c(=O)c3cnccc23)cc(OC)c1CN1CC(NC(=O)COCCOCCOc2cc(-c3scnc3C)ccc2CNC(=O)[C@@H]2C[C@@H](O)CN2C(=O)[C@@H](NC(=O)C2(F)CC2)C(C)(C)C)C1 |  | 53 |  | Activity [16]: 95%; Activity [17]: 92%
COc1cc(-c2cn(C)c(=O)c3cnccc23)cc(OC)c1CN1CCN(CCCCCOCCOCC(=O)N[C@H](C(=O)N2C[C@H](O)C[C@H]2C(=O)NCc2ccc(-c3scnc3C)cc2)C(C)(C)C)CC1 | 61 | 106 | 80 | 
COc1cc(-c2cn(C)c(=O)c3cnccc23)c(OC)cc1CN1CC(NC(=O)COCCOc2cc(-c3scnc3C)ccc2CNC(=O)[C@@H]2C[C@@H](O)CN2C(=O)[C@@H](NC(=O)C2(F)CC2)C(C)(C)C)C1 |  | 158 |  | Activity [16]: 99%; Activity [17]: 112%
COc1cc(-c2cn(C)c(=O)c3cnccc23)c(OC)cc1CN1CCN(CCCCCOc2cc(-c3scnc3C)ccc2CNC(=O)[C@@H]2C[C@@H](O)CN2C(=O)[C@@H](NC(=O)C2(F)CC2)C(C)(C)C)CC1 |  | 151 |  | Activity [16]: 65%; Activity [17]: 65%
COc1cc(-c2cn(C)c(=O)c3cnccc23)c(OC)cc1CN1CCN(CCOCCOCCOCCOc2cc(-c3scnc3C)ccc2CNC(=O)[C@@H]2C[C@@H](O)CN2C(=O)[C@@H](NC(=O)C2(F)CC2)C(C)(C)C)CC1 |  | 206 |  | Activity [16]: 127%; Activity [17]: 134%
COc1cc(-c2cn(C)c(=O)c3cnccc23)cc(OC)c1CN1CCN(CCOCCOCCOCCOCC(=O)NCc2ccc(S(=O)(=O)Nc3cccc4c(Cl)c[nH]c34)cc2)CC1 |  |  |  | Activity [8]: 126%; Activity [9]: 86%; Activity [10]: 81%; Activity [11]: 86%
COc1cc(-c2cn(C)c(=O)c3cnccc23)cc(OC)c1CN1CCN(CCOCCOCCOCCOCCOc2cc(-c3scnc3C)ccc2CNC(=O)[C@@H]2C[C@@H](O)CN2C(=O)[C@@H](NC(=O)C2(F)CC2)C(C)(C)C)CC1 | 97 | 110 | 163 | 
COc1cc(-c2cn(C)c(=O)c3cnccc23)cc(OC)c1CN(C)CC(=O)NCCOCCOCCNc1cccc2c1C(=O)N(C1CCC(=O)NC1=O)C2=O (centres undefined) |  |  |  | IC50 (A204): 89.8 nM; IC50 (EOL1): 4.87 nM
COc1cc(-c2cn(C)c(=O)c3cnccc23)cc(OC)c1CN1CCN(CCOCCOCCOc2cc(-c3scnc3C)ccc2CNC(=O)[C@@H]2C[C@@H](O)CN2C(=O)[C@@H](NC(=O)C2(C#N)CC2)C(C)(C)C)CC1 | 63 | 88 | 187 | 
COc1cc(-c2cn(C)c(=O)c3cnccc23)c(OC)cc1CN1CC(NC(=O)COCCOCCOc2cc(-c3scnc3C)ccc2CNC(=O)[C@@H]2C[C@@H](O)CN2C(=O)[C@@H](NC(=O)C2(F)CC2)C(C)(C)C)C1 |  | 280 |  | Activity [16]: 103%; Activity [17]: 120%
